Assay results published in ChEMBL document CHEMBL1649441, “Potency and bactericidal activity of iclaprim against recent clinical gram-positive isolates” (2009).
Values after ≈ are worked out from the molar mass of the structure shown.

Tests used:
Type in all cases: functional
Staphylococcus aureus [1] = assay: Antibacterial activity against Methicillin-resistant Staphylococcus aureus assessed as susceptible isolates by CLSI broth microdilution method
[2] = system: Streptococcus sp. 'group A'; assay: Antibacterial activity against Beta-hemolytic Streptococcus group A assessed as susceptible isolates by CLSI broth microdilution method
In short: (§1)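 Clinical isolates from skin/soft tissue, bloodstream and respiratory specimens were tested by broth microdilution per CLSI M7-A7 and M100-S18, with quality controls. Values are the number of isolates inhibited at each concentration, or MIC / percent susceptible. Highest concentration tested was 8 µg/ml for iclaprim and trimethoprim-sulfamethoxazole, and 64 µg/ml for trimethoprim.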

[3] = system: Streptococcus sp. 'group B'; assay: Antibacterial activity against Beta-hemolytic Streptococcus group B assessed as susceptible isolates by CLSI broth microdilution method; in short: as §1
Enterococcus faecalis [4] = assay: Antibacterial activity against Enterococcus faecalis by CLSI broth microdilution method
Staphylococcus aureus [5] = assay: Antibacterial activity against Methicillin-sensitive Staphylococcus aureus by CLSI broth microdilution method
[6] = system: Streptococcus sp. 'group A'; assay: Antibacterial activity against Beta-hemolytic Streptococcus group A assessed as resistant isolates by CLSI broth microdilution method
In short: (§2)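 Recent clinical isolates from skin/soft tissue, bloodstream and respiratory specimens. Tested by broth microdilution per CLSI M7-A7 and M100-S18, with the appropriate quality controls. The thymidine content of the test medium was assessed to rule out artifactual inhibition.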

Staphylococcus aureus [7] = assay: Antibacterial activity against Methicillin-sensitive Staphylococcus aureus assessed as resistant isolates by CLSI broth microdilution method
Staphylococcus aureus [8] = assay: Antibacterial activity against Methicillin-resistant Staphylococcus aureus by CLSI broth microdilution method
[9] = system: Streptococcus sp. 'group B'; assay: Antibacterial activity against Beta-hemolytic Streptococcus group B by CLSI broth microdilution method; in short: as §1
[10] = system: Streptococcus sp. 'group B'; assay: Antibacterial activity against Beta-hemolytic Streptococcus group B assessed as resistant isolates by CLSI broth microdilution method; in short: as §2
Staphylococcus aureus [11] = assay: Antibacterial activity against Methicillin-sensitive Staphylococcus aureus assessed as susceptible isolates by CLSI broth microdilution method
[12] = system: Streptococcus sp. 'group A'; assay: Antibacterial activity against Beta-hemolytic Streptococcus group A by CLSI broth microdilution method; in short: as §1
Enterococcus faecium [13] = assay: Antibacterial activity against Enterococcus faecium by CLSI broth microdilution method
Staphylococcus aureus [14] = assay: Antibacterial activity against Methicillin-resistant Staphylococcus aureus assessed as resistant isolates by CLSI broth microdilution method
Enterococcus faecium [15] = assay: Antibacterial activity against Enterococcus faecium assessed as susceptible isolates by CLSI broth microdilution method
Enterococcus faecalis [16] = assay: Antibacterial activity against Enterococcus faecalis assessed as resistant isolates by CLSI broth microdilution method
Enterococcus faecalis [17] = assay: Antibacterial activity against Enterococcus faecalis assessed as susceptible isolates by CLSI broth microdilution method
Enterococcus faecium [18] = assay: Antibacterial activity against Enterococcus faecium assessed as resistant isolates by CLSI broth microdilution method

SMILES	Activity (Staphylococcus aureus [1])	Activity [2]	Activity [3]	MIC50 (Enterococcus faecalis [4])	MIC90 (Enterococcus faecalis [4])	MIC50 (Staphylococcus aureus [5])	MIC90 (Staphylococcus aureus [5])	Activity (Staphylococcus aureus [7])	MIC90 (Staphylococcus aureus [8])	MIC50 [9]	MIC90 [9]	Activity (Staphylococcus aureus [11])	MIC50 [12]	MIC90 [12]	MIC50 (Enterococcus faecium [13])	MIC90 (Enterococcus faecium [13])	Activity (Enterococcus faecium [15])	Activity (Enterococcus faecalis [16])	Activity (Enterococcus faecalis [17])	Activity (Enterococcus faecium [18])	other results
CCC[C@@H]1C[C@@H](C(=O)N[C@@H]([C@H]2O[C@H](SC)[C@H](O)[C@@H](O)[C@H]2O)[C@H](C)Cl)N(C)C1 [CLINDAMYCIN]	52.7%	96.4%	88.7%	> 4 µg/mL	> 4 µg/mL	≤ 0.12 µg/mL	≤ 0.12 µg/mL	3.4%	> 4 µg/mL	≤ 0.12 µg/mL	> 4 µg/mL	96.4%	≤ 0.12 µg/mL	≤ 0.12 µg/mL	> 4 µg/mL	> 4 µg/mL					Activity [6]: 3.3%; MIC [9]: ≤ 0.12 µg/mL; Activity [10]: 10.3%; MIC [12]: ≤ 0.12 µg/mL; Activity (Staphylococcus aureus [14]): 47%
CC[C@H]1OC(=O)[C@H](C)[C@@H](O[C@H]2C[C@@](C)(OC)[C@@H](O)[C@H](C)O2)[C@H](C)[C@@H](O[C@@H]2O[C@H](C)C[C@H](N(C)C)[C@H]2O)[C@](C)(O)C[C@@H](C)C(=O)[C@H](C)[C@@H](O)[C@]1(C)O [ERYTHROMYCIN]	14.6%		73%	> 4 µg/mL	> 4 µg/mL	0.25 µg/mL (≈ 0.341 µM)	> 4 µg/mL	21.1%		≤ 0.12 µg/mL	> 4 µg/mL	77.9%	≤ 0.12 µg/mL	> 4 µg/mL	> 4 µg/mL	> 4 µg/mL	3%	52.9%	13.5%	84.5%	Activity [6]: 16.1%; MIC50 (Staphylococcus aureus [8]): > 4 µg/mL; Activity [10]: 26%; MIC [12]: ≤ 0.12 µg/mL; Activity (Staphylococcus aureus [14]): 84.3%
CN(C)[C@@H]1C(O)=C(C(N)=O)C(=O)[C@@]2(O)C(O)=C3C(=O)c4c(O)cccc4[C@@](C)(O)[C@H]3C[C@@H]12 [TETRACYCLINE]	86.5%	90.2%	21.6%	> 16 µg/mL	> 16 µg/mL	≤ 0.5 µg/mL	≤ 0.5 µg/mL	4%	> 16 µg/mL	> 16 µg/mL	> 16 µg/mL	95.8%	≤ 0.5 µg/mL	≤ 0.5 µg/mL	≤ 0.5 µg/mL	> 16 µg/mL	67.3%	71.3%	28.4%	32%	Activity [6]: 9.6%; Activity [10]: 77.9%; MIC [12]: ≤ 0.5 µg/mL; MIC (Enterococcus faecium [13]): ≤ 0.5 µg/mL; Activity (Staphylococcus aureus [14]): 12.8%
CC1(C)S[C@@H]2[C@H](NC(=O)Cc3ccccc3)C(=O)N2[C@H]1C(=O)O [PENICILLIN G]		100%	100%							≤ 0.06 µg/mL	≤ 0.06 µg/mL		≤ 0.06 µg/mL	≤ 0.06 µg/mL							MIC [9]: ≤ 0.06 µg/mL; MIC [12]: ≤ 0.06 µg/mL
C[C@H]1COc2c(N3CCN(C)CC3)c(F)cc3c(=O)c(C(=O)O)cn1c23.C[C@H]1COc2c(N3CCN(C)CC3)c(F)cc3c(=O)c(C(=O)O)cn1c23.O [LEVOFLOXACIN]	16.8%		99.5%	1 µg/mL	> 4 µg/mL	0.25 µg/mL	0.5 µg/mL	5.6%	> 4 µg/mL	0.5 µg/mL	1 µg/mL	94.2%	0.5 µg/mL	1 µg/mL	> 4 µg/mL	> 4 µg/mL	14.2%	34.2%	65.2%	82.2%	Activity [6]: 0%; MIC50 (Staphylococcus aureus [8]): > 4 µg/mL; Activity [10]: 0.5%; Activity (Staphylococcus aureus [14]): 82.4%
CC1(C)S[C@@H]2[C@H](NC(=O)[C@H](N)c3ccccc3)C(=O)N2[C@H]1C(=O)O [AMPICILLIN]				≤ 4 µg/mL	≤ 4 µg/mL										> 16 µg/mL	> 16 µg/mL	11.9%	0%	100%	88.1%	MIC (Enterococcus faecalis [4]): ≤ 4 µg/mL
CN[C@H](CC(C)C)C(=O)N[C@H]1C(=O)N[C@@H](CC(N)=O)C(=O)N[C@H]2C(=O)N[C@H]3C(=O)N[C@H](C(=O)N[C@H](C(=O)O)c4cc(O)cc(O)c4-c4cc3ccc4O)[C@H](O)c3ccc(c(Cl)c3)Oc3cc2cc(c3O[C@@H]2O[C@H](CO)[C@@H](O)[C@H](O)[C@H]2O[C@H]2C[C@](C)(N)[C@H](O)[C@H](C)O2)Oc2ccc(cc2Cl)[C@H]1O [VANCOMYCIN]	100%	100%	100%	1 µg/mL (≈ 0.69 µM)	2 µg/mL (≈ 1.38 µM)	1 µg/mL (≈ 0.69 µM)	1 µg/mL (≈ 0.69 µM)	0%	1 µg/mL (≈ 0.69 µM)	≤ 0.5 µg/mL	≤ 0.5 µg/mL	100%	≤ 0.5 µg/mL	≤ 0.5 µg/mL	1 µg/mL (≈ 0.69 µM)	> 16 µg/mL	55.8%	1.9%	97.7%	43.2%	MIC50 (Staphylococcus aureus [8]): 1 µg/mL (≈ 0.69 µM); MIC [9]: ≤ 0.5 µg/mL; MIC [12]: ≤ 0.5 µg/mL; Activity (Staphylococcus aureus [14]): 0%
CC(=O)NC[C@H]1CN(c2ccc(N3CCOCC3)c(F)c2)C(=O)O1 [LINEZOLID]		100%	100%	1 µg/mL (≈ 2.96 µM)	2 µg/mL (≈ 5.93 µM)	2 µg/mL (≈ 5.93 µM)	2 µg/mL (≈ 5.93 µM)		2 µg/mL (≈ 5.93 µM)	1 µg/mL (≈ 2.96 µM)	1 µg/mL (≈ 2.96 µM)	100%	1 µg/mL (≈ 2.96 µM)	1 µg/mL (≈ 2.96 µM)	1 µg/mL (≈ 2.96 µM)	2 µg/mL (≈ 5.93 µM)	99.3%	0%	100%	0.7%	MIC50 (Staphylococcus aureus [8]): 2 µg/mL (≈ 5.93 µM)
